Results as given in ChEMBL document CHEMBL1122873, “Acetoxy-substituted 1,1,2-triphenylbut-1-enes with antiestrogenic and mammary tumor inhibiting properties” (1985).

Assays:
[1] = target: T1, Estrogen receptor (Mus musculus) (UniProt O08537+P19785); test: Estrogenic activity in immature mouse using Uterine weight test at 1 ug dose; format: functional
Outline: (§1)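 Immature female NMRI mice (10–12 g, 20 days old at start, 10 per group) got the compound sc daily for 3 consecutive days in 0.1 mL olive oil. Uteri were removed 24 h after the last injection, fixed in Bouin's solution, dried and weighed. Uterine growth stimulation is the estrogenic read-out.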

[2] = target: T1, Estrogen receptor (Mus musculus); test: Estrogenic activity in immature mouse using Uterine weight test at 5 ug dose; format: functional; outline: as §1
[3] = target: T1, Estrogen receptor (Mus musculus); test: Estrogenic activity in immature mouse using Uterine weight test at 25 ug dose; format: functional; outline: as §1
[4] = target: T1, Estrogen receptor (Mus musculus); test: Antiestrogenic activity in immature mouse Uterine weight test at 1 ug dose; format: functional
Outline: (§2)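 Antiestrogenic read-out is inhibition of estrone-stimulated uterine growth, given as % inhibition. Immature female NMRI mice (10–12 g, 20 days old, 10 per group) received the compound sc daily for 3 days in 0.1 mL olive oil. Uteri were taken 24 h after the last dose, Bouin-fixed, dried and weighed.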

[5] = target: T1, Estrogen receptor (Mus musculus); test: Antiestrogenic activity in immature mouse Uterine weight test at 5 ug dose; format: functional; outline: as §2
Mus musculus [6] = test: In vivo inhibition of hormone-dependent MXT mammary tumor in BDF1 mouse at 8.0 mg/kg dose; format: functional
Outline: (§3)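 Transplantable hormone-dependent MXT tumor pieces (1 per animal) were implanted in BDF1 mice, then randomized into groups of 10. Dosing was sc three times weekly (Mon/Wed/Fri) in olive oil (0.1 mL/mouse) from day 1 after transplantation for 6 weeks, at equimolar doses. Read-out is tumor weight T/C % versus solvent control (mean of 10); significance α ≤ 0.05.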

[7] = target: T1, Estrogen receptor (Mus musculus); test: In vivo uterotrophic effect in hormone-dependent MXT mammary tumor bearing BDF1 mice at 8.0 mg/kg dose; format: functional, organism-based; parameters: dose 8 mg/kg
Outline: (§4)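 Uterotrophic effect was measured in the same MXT tumor-bearing BDF1 mice (groups of 10). They were dosed sc three times weekly in olive oil (0.1 mL/mouse) for 6 weeks from day 1 after transplantation. Read-out is T/C % of uterotrophic effect versus solvent control after 6 weeks (mean of 10); significance α ≤ 0.05.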

[8] = target: T1, Estrogen receptor (Mus musculus); test: Estrogenic activity in immature mouse using Uterine weight test at 10 ug dose; format: functional; outline: as §1
Mus musculus [9] = test: In vivo inhibition of hormone-dependent MXT mammary tumor in BDF1 mouse at 12 mg/kg dose; format: functional; outline: as §3
[10] = target: T1, Estrogen receptor (Mus musculus); test: Estrogenic activity in immature mouse using Uterine weight test at 50 ug dose; format: functional; outline: as §1
[11] = target: T1, Estrogen receptor (Mus musculus); test: Antiestrogenic activity in immature mouse Uterine weight test at 100 ug dose; format: functional; outline: as §2
[12] = target: T1, Estrogen receptor (Mus musculus); test: Antiestrogenic activity in immature mouse Uterine weight test at 25 ug dose; format: functional; outline: as §2
[13] = target: T1, Estrogen receptor (Mus musculus); test: In vivo uterotrophic effect in hormone-dependent MXT mammary tumor bearing BDF1 mice at 12 mg/kg dose; format: functional, organism-based; parameters: dose 12 mg/kg; outline: as §4
[14] = target: T1, Estrogen receptor (Mus musculus); test: Estrogenic activity in immature mouse using Uterine weight test at 250 ug dose; format: functional; outline: as §1
[15] = target: T2, Estrogen receptor (Bos taurus) (UniProt Q9XSB5+P49884); test: Relative displacement of [3H]estradiol from calf uterine estrogen receptor; format: protein assay
Outline: (§5)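 Calf uterine cytosol was incubated with 1×10⁻⁹ M [³H]estradiol and five or six competitor concentrations for 16 h at 4 °C. Dextran-coated charcoal removed unbound ligand (90 min, 4 °C), and supernatant radioactivity was counted. The 50% displacement concentration was read from a semilog plot. RBA = [E2]/[I] × 100.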

Mus musculus [16] = test: In vivo inhibition of hormone-dependent MXT mammary tumor in BDF1 mouse at 11.3 mg/kg dose; format: functional; outline: as §3
[17] = target: T2, Estrogen receptor (Bos taurus); test: Tested in vitro for its binding affinity against Estrogen receptor; format: protein assay; outline: as §5
[18] = target: T1, Estrogen receptor (Mus musculus); test: Antiestrogenic activity in immature mouse Uterine weight test at 25 ug dose
Mus musculus [19] = test: In vivo inhibition of hormone-dependent MXT mammary tumor in BDF1 mouse at 5.4 mg/kg dose; format: functional; outline: as §3
[20] = target: T1, Estrogen receptor (Mus musculus); test: Estrogenic activity in immature mouse using Uterine weight test at 0.5 ug dose; format: functional; outline: as §1

T1 sequence (O08537 whole entry, looked up): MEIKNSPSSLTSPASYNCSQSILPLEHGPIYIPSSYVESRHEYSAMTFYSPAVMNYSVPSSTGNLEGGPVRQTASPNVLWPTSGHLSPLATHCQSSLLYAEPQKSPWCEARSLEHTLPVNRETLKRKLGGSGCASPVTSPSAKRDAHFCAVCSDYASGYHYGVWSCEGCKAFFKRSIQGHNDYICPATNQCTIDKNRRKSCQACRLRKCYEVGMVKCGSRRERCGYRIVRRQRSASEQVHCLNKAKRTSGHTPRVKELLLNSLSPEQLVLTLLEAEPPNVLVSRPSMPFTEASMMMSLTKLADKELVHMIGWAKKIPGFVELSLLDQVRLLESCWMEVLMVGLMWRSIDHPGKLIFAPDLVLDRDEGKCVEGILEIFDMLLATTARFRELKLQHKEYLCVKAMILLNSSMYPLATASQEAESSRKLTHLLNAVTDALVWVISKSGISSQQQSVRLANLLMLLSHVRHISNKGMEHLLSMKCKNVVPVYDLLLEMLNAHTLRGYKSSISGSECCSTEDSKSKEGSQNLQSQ
T1 sequence (P19785 whole entry, looked up): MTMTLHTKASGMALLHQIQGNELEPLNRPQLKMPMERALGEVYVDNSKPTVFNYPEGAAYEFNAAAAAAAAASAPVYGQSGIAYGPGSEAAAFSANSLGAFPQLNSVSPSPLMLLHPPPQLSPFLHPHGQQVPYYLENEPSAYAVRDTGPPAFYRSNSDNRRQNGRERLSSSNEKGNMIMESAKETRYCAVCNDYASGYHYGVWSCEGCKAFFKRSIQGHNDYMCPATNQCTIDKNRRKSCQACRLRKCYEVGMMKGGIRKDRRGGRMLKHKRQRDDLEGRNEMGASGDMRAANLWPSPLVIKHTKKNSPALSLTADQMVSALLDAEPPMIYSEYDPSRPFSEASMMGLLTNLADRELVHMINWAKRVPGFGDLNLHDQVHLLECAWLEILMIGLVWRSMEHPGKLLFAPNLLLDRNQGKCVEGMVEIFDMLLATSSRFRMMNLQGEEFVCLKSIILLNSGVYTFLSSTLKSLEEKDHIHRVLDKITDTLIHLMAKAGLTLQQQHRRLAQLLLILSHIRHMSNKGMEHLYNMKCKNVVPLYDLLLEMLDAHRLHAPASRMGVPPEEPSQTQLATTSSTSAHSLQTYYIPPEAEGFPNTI

## CCC(=C(c1ccc(OC(C)=O)cc1)c1ccc(OC(C)=O)cc1)c1ccccc1
[1]
  Estrogenic effect: 37
[2]
  Estrogenic effect: 72
[3]
  Estrogenic effect: 98
[4]
  inhibition: 0%
[5]
  inhibition: 0%
Mus musculus [6]
  T/C: 7%
[7]
  T/C: 110%
[8]
  Estrogenic effect: 85

## CC/C(=C(/c1ccc(OC(C)=O)cc1)c1cccc(OC(C)=O)c1)c1ccccc1
[1]
  Estrogenic effect: 8
Mus musculus [9]
  T/C: 8%
[10]
  Estrogenic effect: 66
[11]
  inhibition: 9%
[2]
  Estrogenic effect: 15
[12]
  inhibition: 33%
[5]
  inhibition: 28%
[13]
  T/C: 110%
[14]
  Estrogenic effect: 66
[15]
  RBA: 3.5%

## CC/C(=C(\c1ccc(OC(C)=O)cc1)c1cccc(OC(C)=O)c1)c1ccccc1
[1]
  Estrogenic effect: 23
[10]
  Estrogenic effect: 73
[11]
  inhibition: 3%
[2]
  Estrogenic effect: 35
[12]
  inhibition: 32%
[5]
  inhibition: 41%
Mus musculus [6]
  T/C: 25%
[14]
  Estrogenic effect: 85
[7]
  T/C: 116%
[15]
  RBA: 8.7%

## CC/C(=C(\c1ccccc1)c1cccc(OC(C)=O)c1)c1ccc(OC(C)=O)cc1
[1]
  Estrogenic effect: 0
[10]
  Estrogenic effect: 61
[11]
  inhibition: 9%
[2]
  Estrogenic effect: 18
[12]
  inhibition: 16%
[5]
  inhibition: 45%
Mus musculus [6]
  T/C: 62%
[7]
  T/C: 96%
[15]
  RBA: 1.8%

## CC/C(=C(\c1ccccc1)c1ccc(OCCN(C)C)cc1)c1ccccc1.O=C(O)CC(O)(CC(=O)O)C(=O)O [TAMOXIFEN CITRATE]
Mus musculus [16]
  T/C: 4%

## CC/C(=C(/c1ccccc1)c1cccc(OC(C)=O)c1)c1ccc(OC(C)=O)cc1
[1]
  Estrogenic effect: 18
[10]
  Estrogenic effect: 92
[2]
  Estrogenic effect: 80
[4]
  inhibition: 12%
[12]
  inhibition: 0%
[5]
  inhibition: 0%
Mus musculus [6]
  T/C: 2%
[7]
  T/C: 175%
[15]
  RBA: 4.2%

## CC/C(=C(\c1ccccc1)c1ccc(OC(C)=O)cc1)c1cccc(OC(C)=O)c1
[2]
  Estrogenic effect: 94
[17]
  relative binding affinity (RBA): 6.1
[12]
  inhibition: 0%
[5]
  inhibition: 0%
[18]
  inhibition: 0%
Mus musculus [6]
  T/C: 7%
[7]
  T/C: 193%

## CC/C(=C(/CC)c1ccc(O)cc1)c1ccc(O)cc1 [DIETHYLSTILBESTROL]
Mus musculus [19]
  T/C: 3%

## CC/C(=C(/c1ccccc1)c1ccc(OC(C)=O)cc1)c1cccc(OC(C)=O)c1
[1]
  Estrogenic effect: 114
[2]
  Estrogenic effect: 81
Mus musculus [6]
  T/C: 1%
[20]
  Estrogenic effect: 124
[7]
  T/C: 205%
[15]
  RBA: 11.1%
